Each structure is given as a SMILES string. Bounds are passed on as bounds.

What all share (assay type): cell-based
Test [1] addresses T1, Excitatory amino acid transporter 3 (Homo sapiens, UniProt P43005).
T1 sequence (P43005 whole entry): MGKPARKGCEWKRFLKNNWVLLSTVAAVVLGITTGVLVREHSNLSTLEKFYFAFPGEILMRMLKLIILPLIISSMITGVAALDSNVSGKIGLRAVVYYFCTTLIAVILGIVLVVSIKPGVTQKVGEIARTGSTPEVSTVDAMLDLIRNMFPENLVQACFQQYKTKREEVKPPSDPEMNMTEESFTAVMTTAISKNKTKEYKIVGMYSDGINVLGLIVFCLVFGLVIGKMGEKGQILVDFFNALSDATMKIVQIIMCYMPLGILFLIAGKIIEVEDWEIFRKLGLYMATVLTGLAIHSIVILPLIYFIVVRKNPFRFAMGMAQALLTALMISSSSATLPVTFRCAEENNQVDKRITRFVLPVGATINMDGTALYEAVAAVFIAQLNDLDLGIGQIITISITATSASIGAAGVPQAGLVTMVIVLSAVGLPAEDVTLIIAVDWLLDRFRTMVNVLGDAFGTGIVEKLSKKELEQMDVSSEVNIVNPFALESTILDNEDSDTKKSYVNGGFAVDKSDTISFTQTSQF
Put plainly: Inhibition of [3H]-D-aspartate uptake at human EAAT3 expressed in HEK293 cells after 6 mins by scintillation counting. The gist of the method:
(§1)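 Each transporter subtype stably expressed in its own HEK293 cell line. Inhibitor potency measured as block of [³H]-D-aspartate uptake into these cells and reported as IC₅₀ values.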

Test [2] has as its target Excitatory amino acid transporter 2 (Homo sapiens, UniProt P43004). Put plainly: Inhibition of [3H]-D-aspartate uptake at human EAAT2 expressed in HEK293 cells after 6 mins by scintillation counting. Put shortly:
as §1

The target of test [3] is Excitatory amino acid transporter 1 (Homo sapiens, UniProt P43003). Briefly: Inhibition of [3H]-D-aspartate uptake at human EAAT1 expressed in HEK293 cells after 6 mins by scintillation counting. Put shortly:
as §1

Excitatory amino acid transporter 2, sequence (P43004 whole entry): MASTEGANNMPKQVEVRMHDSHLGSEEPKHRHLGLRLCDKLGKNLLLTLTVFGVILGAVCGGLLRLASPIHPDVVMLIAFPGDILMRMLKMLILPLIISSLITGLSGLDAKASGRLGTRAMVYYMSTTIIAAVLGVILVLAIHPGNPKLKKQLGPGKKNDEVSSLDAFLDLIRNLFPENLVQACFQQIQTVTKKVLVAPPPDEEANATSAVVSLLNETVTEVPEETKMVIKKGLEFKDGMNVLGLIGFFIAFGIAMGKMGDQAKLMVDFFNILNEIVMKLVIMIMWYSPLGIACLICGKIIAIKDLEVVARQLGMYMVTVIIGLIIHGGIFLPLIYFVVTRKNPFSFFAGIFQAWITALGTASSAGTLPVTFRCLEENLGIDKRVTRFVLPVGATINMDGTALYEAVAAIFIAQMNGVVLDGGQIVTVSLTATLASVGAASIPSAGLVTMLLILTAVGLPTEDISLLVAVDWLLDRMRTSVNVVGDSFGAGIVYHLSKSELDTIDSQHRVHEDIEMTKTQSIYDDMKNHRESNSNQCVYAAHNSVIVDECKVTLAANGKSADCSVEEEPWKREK
Excitatory amino acid transporter 1, sequence (P43003 whole entry): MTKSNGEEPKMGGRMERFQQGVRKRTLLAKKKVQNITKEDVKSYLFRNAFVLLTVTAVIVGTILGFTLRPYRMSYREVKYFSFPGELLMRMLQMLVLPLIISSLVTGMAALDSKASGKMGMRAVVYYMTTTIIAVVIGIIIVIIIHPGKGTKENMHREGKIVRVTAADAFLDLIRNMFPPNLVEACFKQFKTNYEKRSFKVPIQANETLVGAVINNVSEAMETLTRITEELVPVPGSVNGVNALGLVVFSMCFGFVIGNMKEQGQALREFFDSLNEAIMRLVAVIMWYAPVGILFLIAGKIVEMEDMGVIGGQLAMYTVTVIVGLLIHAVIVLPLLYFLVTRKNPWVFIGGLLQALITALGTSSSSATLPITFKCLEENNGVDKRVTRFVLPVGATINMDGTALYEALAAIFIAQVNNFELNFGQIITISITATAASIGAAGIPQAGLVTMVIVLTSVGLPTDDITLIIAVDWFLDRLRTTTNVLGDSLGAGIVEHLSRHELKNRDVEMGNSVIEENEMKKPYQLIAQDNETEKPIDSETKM

Take `CCN(CC)c1ccc2c(C3CC(=O)C4=C(C3)OC(N)=C(C#N)C4C)cc(=O)oc2c1` (stereo not drawn): the IC50 is over 300 µM in test [1], over 300 µM in test [2] and 14 µM in test [3] (read-out: IC50).
In the case of `COc1ccc2c(C3CC(=O)C4=C(C3)OC(N)=C(C#N)C4C)cc(=O)oc2c1` (stereo not drawn), the IC50 in test [1] is over 300 µM; in test [2], over 300 µM; in test [3] (read-out: IC50), 17 µM; in test [3] (read-out: pIC50 (converted)), 16.2 µM.
Consider `CCN(CC)c1ccc2c(C)c(-c3ccc(C4C(C#N)=C(N)OC5=C4C(=O)CC(c4ccccc4)C5)cc3)c(=O)oc2c1` (stereo not drawn), for which the IC50 was over 300 µM in test [1], over 300 µM in test [2], over 300 µM in test [3] (read-out: IC50) and over 316 µM in test [3] (read-out: pIC50 (converted)).
As for `COc1ccc2c(C)c(-c3ccc(C4C(C#N)=C(N)OC5=C4C(=O)CC(c4ccccc4)C5)cc3)c(=O)oc2c1` (stereo not drawn), the IC50 in test [1] was over 300 µM; in test [2], over 300 µM; in test [3] (read-out: IC50), over 300 µM; in test [3] (read-out: pIC50 (converted)), over 316 µM.
Turning to `CCN(CC)c1ccc2c(C3C(C#N)=C(N)OC4=C3C(=O)CC(c3cccc5ccccc35)C4)cc(=O)oc2c1` (stereo not drawn), the IC50 in test [1] is over 300 µM; in test [2] it was over 300 µM; in test [3] (read-out: IC50) it was over 300 µM; in test [3] (read-out: pIC50 (converted)), over 316 µM.
On to `COc1ccc2c(C3C(C#N)=C(N)OC4=C3C(=O)CC(c3ccccc3)C4)cc(=O)oc2c1` (stereo not drawn), for which the IC50 was over 300 µM in test [1], over 300 µM in test [2], over 300 µM in test [3] (read-out: IC50) and over 316 µM in test [3] (read-out: pIC50 (converted)).

The values above are taken from ChEMBL document CHEMBL2203156, “Design, synthesis and pharmacological characterization of coumarin-based fluorescent analogs of excitatory amino acid transporter subtype 1 selective inhibitors, UCPH-101 and UCPH-102” (Bioorg Med Chem, 2012).
